Pemphigus Ab inh: blocks pemphigus antibody binding to human desmoglein-3. binding (percent of control), % at 10 µM. AID 588358. hit rate 0.48% among 310,000. P32926. DSG3-coupled beads, scFv-anti-DSG3-GFP binding, flow cytometry; active compounds read low;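 active = binding more than 3 SD below its plate's average and above zero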;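 note: hits lower antibody fragment binding to DSG3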
HDAC3 inhib: human HDAC3 inhibition. O15379. recombinant HDAC3, fluorogenic peptide/trypsin coupled, fluorescence. inhibition, % at 8.3 µM. hit rate 0.15% among 320,000. AID 2718; in the data active = inhibition above about 26%, passing the limit was not always enough
Arr AP2 block: blocks beta-arrestin peptide binding to AP2 adaptin. FITC-arrestin peptide / GST-AP2 beads, flow cytometry; AP2 beta2 appendage carries R879A mutation. inhibition, % at 10 µM. hit rate 0.31% among 340,000. AID 504490;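 active = inhibition above a set limit, near 3 SD of compounds lacking own fluorescence, cut at about 54% in these data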
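System: GST-AP2 R879A glutathione beads; medium: PBS, Tween 20 0.05%, BSA 0.1%; reagent: fluorescein-tagged arrestin peptide at 50 nM final; schedule: pre-incubation 12 min, peptide binding 1 h, room temperature; detection: flow cytometry, FL1 (488/535 nm); read-out: inhibition as reduced fluorescein signal on beads, percent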
T cell modulator: modulates CD8 T cell binding to vesicles; 2C CD8+ T cell-vesicle binding, flow cytometry; active compounds read low; response (vesicle binding), % at 7 µM; hit rate 0.068% among 330,000; AID 2052;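 active = response, share of CD8 T cells binding vesicles, and their 90th percentile fluorescence all below set limits, cut at about 80% in these data, passing the limit was not always enough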;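 note: values below 100% mean blocked vesicle binding to the CD8+ T cells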
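Also added: QL9-peptide-loaded Drosophila micro-vesicles bearing Ld, ICAM-1 and B7-1; Test system: purified 2C TCR transgenic mouse naive CD8+ T cells; Measured by: cytometric PE anti-B7-1 and Alexa647 anti-CD8 signals after 1% paraformaldehyde fixation; Timing: binding step 1.5 h, 37 °C, antibody labelling 20 min, ice.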
LANA-H2A inh: blocks KSHV LANA binding to histone H2A/H2B; hit rate 0.6% among 320,000; inhibition, % (concentration not given with the values); Q9QR71; cell-free LANA-H2A/H2B peptide, fluorescence polarization; in the data active = inhibition mostly above about 10%, no sharp cut-off; inactive = mostly below about 6.7%
Arr-AP2 CP1: blocks beta-arrestin peptide binding to human AP2; shares compounds with Arr AP2 block; GST-AP2 beads, FITC arrestin peptide binding, flow cytometry; GST-fused beta2-adaptin appendage, R879A mutant; inhibition, % at 10 µM; hit rate 2% among 1,300; AID 504908;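 active = inhibition above a set limit, roughly 3 SD of non-fluorescent compound noise, cut at about 38% in these data; inactive = inhibition at or below that limit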;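 note: loss of bead fluorescence from 50 nM FITC arrestin peptide bound to appendage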
Target sequence (P63010 whole entry, looked up, the tested form may be a part, one chain of several): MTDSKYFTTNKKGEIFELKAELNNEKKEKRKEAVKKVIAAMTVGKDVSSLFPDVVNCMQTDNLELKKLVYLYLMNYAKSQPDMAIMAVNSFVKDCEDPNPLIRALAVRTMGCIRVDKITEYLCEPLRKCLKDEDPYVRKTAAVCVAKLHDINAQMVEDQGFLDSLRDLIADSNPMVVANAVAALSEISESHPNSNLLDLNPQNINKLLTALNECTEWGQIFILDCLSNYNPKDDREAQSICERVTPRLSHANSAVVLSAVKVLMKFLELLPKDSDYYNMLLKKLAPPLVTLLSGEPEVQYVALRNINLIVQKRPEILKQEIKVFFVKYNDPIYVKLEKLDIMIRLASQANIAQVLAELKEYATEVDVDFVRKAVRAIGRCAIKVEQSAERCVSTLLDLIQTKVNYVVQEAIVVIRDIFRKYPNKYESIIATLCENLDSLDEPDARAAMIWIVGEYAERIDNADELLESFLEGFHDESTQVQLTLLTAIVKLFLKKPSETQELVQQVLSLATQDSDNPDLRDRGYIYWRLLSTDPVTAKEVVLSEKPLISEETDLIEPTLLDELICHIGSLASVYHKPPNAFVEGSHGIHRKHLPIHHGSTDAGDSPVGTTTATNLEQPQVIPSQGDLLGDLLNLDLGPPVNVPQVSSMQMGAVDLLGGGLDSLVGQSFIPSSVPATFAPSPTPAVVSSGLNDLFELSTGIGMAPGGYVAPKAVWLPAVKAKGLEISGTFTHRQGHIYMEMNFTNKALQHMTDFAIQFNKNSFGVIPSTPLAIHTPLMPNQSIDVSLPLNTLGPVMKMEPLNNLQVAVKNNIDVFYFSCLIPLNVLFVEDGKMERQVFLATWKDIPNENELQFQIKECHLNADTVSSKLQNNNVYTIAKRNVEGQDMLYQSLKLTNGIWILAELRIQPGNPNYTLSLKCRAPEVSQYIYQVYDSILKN
GST-FITC bead: disrupts GST binding to glutathione beads, arrestin-AP2 artifact | shares compounds with Arr AP2 block | GST-fluorescein binding to GSH beads, fluorescence, counter-screen | inhibition, % at 10 µM | hit rate 2% among 1,300 | AID 588338;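 active = inhibition above 50%, about 3 SD of the inhibition seen with non-fluorescent compounds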;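 note: fluorescein maleimide labelled GST captured on 4 micron glutathione beads; higher means more loss of bead fluorescence from quenching or blocked binding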
Numbers stand for hits; - = inactive; . = not tested or not shown. Hits are enriched below; roughly 1.5% of the tested compounds scored in any of these assays.

SMILES | Pemphigus Ab inh | HDAC3 inhib | Arr AP2 block | T cell modulator | LANA-H2A inh | Arr-AP2 CP1 | GST-FITC bead
COc1ccccc1Nc1nc2ccc(C)cc2cc1C#N | - | - | - | - | - | . | .
CCCOc1ccc(C2C(C(=O)c3ccc(C)o3)=C(O)C(=O)N2Cc2ccco2)cc1OCC (stereo not drawn) | - | - | 64.4 | - | - | - | -
CCOC(=O)CN1C(=O)NC2NC(=O)NC21 (stereo not drawn) | - | - | 79.0 | - | - | - | -
CC1(C(=O)N2CCN(C(=O)c3ccco3)CC2)CC1(Br)Br (stereo not drawn) | - | - | - | - | - | . | .
CCN1C(=O)[C@H]2[C@@H](c3ccc(-c4ccccc4)c(OC)c3)N[C@@](CC(C)C)(C(=O)OC)[C@H]2C1=O | - | - | . | - | - | . | .
COc1ccc(CC(=O)N2CCC(n3nccc3NC(=O)C3CCOC3)CC2)cc1 (stereo not drawn) | . | - | 63.8 | - | - | - | -
Cc1ccc2cc(-c3noc(C4CCCO4)n3)c(=O)[nH]c2c1 (stereo not drawn) | - | - | - | - | - | . | .
CCn1c(CNC(=O)c2ccco2)nnc1SCC(=O)Nc1cc(F)ccc1C | - | - | - | - | - | . | .
CC(C)Cn1c(N)c(C(=O)COC(=O)c2c(F)cccc2F)c(=O)n(C)c1=O | - | - | - | - | - | . | .
CC1(c2ccccc2)C(C#N)C(=O)NC(=O)C1C#N (stereo not drawn) | . | . | - | . | . | . | .
CC1CN(C(=O)COc2ccc3ccccc3c2Br)CC(C)O1 (stereo not drawn) | - | - | 67.1 | - | - | - | -
CCCCSC(=S)N(C)C1CCS(=O)(=O)C1 (stereo not drawn) | - | - | 97.6 | - | - | - | -
CSc1nc2c(c(=O)n1Cc1ccccc1)SC(C)C2 (stereo not drawn) | - | - | 56 | - | - | - | -
CC(=O)N[C@@H]1[C@@H](O)[C@@H]2OC(c3ccccc3)OC[C@H]2O[C@@H]1N=[N+]=[N-] (stereo partly drawn) | - | - | 56 | - | - | - | -
CCOC(=O)C1CCN(C(=O)C2CCCN2S(=O)(=O)c2ccc(Cl)cc2)CC1 (stereo not drawn) | . | - | - | - | - | . | .
COc1cccc(C2C(C#N)=C(N)OC(C(C)(C)C)=C2C#N)c1 (stereo not drawn) | - | - | 93 | - | - | - | -
CCOC(=O)C1=C(COC(=O)CCOc2ccccc2C)NC(=O)NC1C (stereo not drawn) | - | - | - | - | - | - | -
Cc1cccc(C(=O)OC(C)C(=O)Nc2ccc(S(=O)(=O)Nc3ncccn3)cc2)c1C (stereo not drawn) | . | - | - | - | - | . | .
CCN(CC)S(=O)(=O)c1ccc(C(=O)Nc2ccc(Cc3ccncc3)cc2)cc1 | - | - | 56.1 | - | - | - | -
Cc1onc(-c2ccccc2Cl)c1C(=O)N(C)CC(=O)Nc1ccc(F)c(F)c1F | - | - | - | - | - | . | .
Cc1ccc(-c2nn(-c3ccccc3)cc2C(=O)N2CCN(c3ccccn3)CC2)cc1 | - | - | 57 | - | - | - | -
C/C(=N\NC(=O)CNC(=O)c1ccccc1Br)c1ccco1 | - | - | - | - | - | . | .
NC(=O)c1cnn2c(-c3cccc(C(F)(F)F)c3)ccnc12 | - | - | 68 | - | - | - | -
CNc1nc(N(C)C)nc(N(C)C)n1 | - | - | - | - | - | . | .
O=C(C1CCN(S(=O)(=O)c2cc(Cl)ccc2Cl)CC1)N1CCOCC1 | . | - | 56 | - | - | - | -
SMILES | Pemphigus Ab inh | HDAC3 inhib | Arr AP2 block | T cell modulator | LANA-H2A inh | Arr-AP2 CP1 | GST-FITC bead
CC(C)Cn1c(N)c(C(=O)COC(=O)c2ccc(F)cc2)c(=O)n(C)c1=O | - | - | - | - | - | - | -
CCCOc1cccc(C(=O)Nc2cccc3ncccc23)c1 | - | - | - | - | - | . | .
Cc1ccc(CNC(=O)Cn2cnc(S(=O)(=O)N3CCC(C)CC3)c2)o1 | . | - | 55.2 | - | - | - | -
CC1(CCc2ccc3c(c2)OCO3)NCCc2c1[nH]c1ccccc21 (stereo not drawn) | - | - | - | - | - | . | .
COc1cccc(C(=O)OCC(=O)c2c(N)n(C)c(=O)n(C)c2=O)c1 | - | - | - | - | - | - | -
Cc1onc(-c2ccccc2Cl)c1C(=O)N(Cc1ccccc1)C(C)C | - | - | - | - | - | . | .
CCOc1ccc(S(=O)(=O)N2CCCC(C(=O)N3CCN(c4ccccc4)CC3)C2)cc1 (stereo not drawn) | - | - | - | - | - | . | .
